Source: ChEMBL document CHEMBL1154150, “Synthesis and anticonvulsant activity of some new bishydrazones derived from 3,4-dipropyloxythiophene” (Eur J Med Chem, 2009)
Calls of active or inactive are those of the source. The calls are words filed in the database; no cut-off is given here.

Key:
Mus musculus [1] = assay: Anticonvulsant activity in CF1 mouse assessed as protection against maximal electroshock-induced seizures at 100 mg/kg, ip after 4 hrs; type: functional, organism-based; set-up: dose 100 mg/kg
Summary of the method: (§1)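 Male CF-1 albino mice (18–25 g), dosed i.p. at 30, 100 or 300 mg/kg in 0.5% methyl cellulose/water or PEG 200 (0.01 ml/g); tested at intervals after dosing; protection = abolition of hind limb tonic extensor component of MES seizure; scored as protected/tested.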

Mus musculus [2] = assay: Anticonvulsant activity in CF1 mouse assessed as protection against subcutaneous metrazole-induced seizures at 30 mg/kg, ip after 0.5 hrs; type: functional, organism-based; set-up: dose 30 mg/kg
Mus musculus [3] = assay: Anticonvulsant activity in CF1 mouse assessed as protection against maximal electroshock-induced seizures at 300 mg/kg, ip after 0.5 hrs; type: functional, organism-based; set-up: dose 300 mg/kg; summary of the method: as §1
Mus musculus [4] = assay: Anticonvulsant activity in CF1 mouse assessed as protection against subcutaneous metrazole-induced seizures at 300 mg/kg, ip after 4 hrs; type: functional, organism-based; set-up: dose 300 mg/kg
Mus musculus [5] = assay: Neurotoxicity in CF1 mouse at 100 mg/kg, ip after 0.5 hrs by rotarod test; type: toxicity, organism-based; set-up: dose 100 mg/kg, route intraperitoneal; settings: in vivo
Summary of the method: (§2)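 Rotorod neurotoxicity in male CF-1 mice (18–25 g) after i.p. compound in 0.5% methyl cellulose/water or PEG 200 at 30, 100 or 300 mg/kg; reported as number showing toxicity/number tested.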

Mus musculus [6] = assay: Anticonvulsant activity in CF1 mouse assessed as protection against subcutaneous metrazole-induced seizures at 30 mg/kg, ip after 4 hrs; type: functional, organism-based; set-up: dose 30 mg/kg
Mus musculus [7] = assay: Anticonvulsant activity in CF1 mouse assessed as protection against maximal electroshock-induced seizures at 100 mg/kg, ip after 0.5 hrs; type: functional, organism-based; set-up: dose 100 mg/kg; summary of the method: as §1
Mus musculus [8] = assay: Neurotoxicity in CF1 mouse at 300 mg/kg, ip after 4 hrs by rotarod test; type: toxicity, organism-based; set-up: dose 300 mg/kg, route intraperitoneal; settings: in vivo; summary of the method: as §2
Mus musculus [9] = assay: Anticonvulsant activity in CF1 mouse assessed as protection against subcutaneous metrazole-induced seizures at 300 mg/kg, ip after 0.5 hrs; type: functional, organism-based; set-up: dose 300 mg/kg
Mus musculus [10] = assay: Neurotoxicity in CF1 mouse at 100 mg/kg, ip after 4 hrs by rotarod test; type: toxicity, organism-based; set-up: dose 100 mg/kg, route intraperitoneal; settings: in vivo; summary of the method: as §2
Mus musculus [11] = assay: Anticonvulsant activity in CF1 mouse assessed as protection against maximal electroshock-induced seizures at 300 mg/kg, ip after 4 hrs; type: functional, organism-based; set-up: dose 300 mg/kg; summary of the method: as §1
Mus musculus [12] = assay: Anticonvulsant activity in CF1 mouse assessed as protection against maximal electroshock-induced seizures at 30 mg/kg, ip after 4 hrs; type: functional, organism-based; set-up: dose 30 mg/kg; summary of the method: as §1
Mus musculus [13] = assay: Neurotoxicity in CF1 mouse at 300 mg/kg, ip after 0.5 hrs by rotarod test; type: toxicity, organism-based; set-up: dose 300 mg/kg, route intraperitoneal; settings: in vivo; summary of the method: as §2
Mus musculus [14] = assay: Anticonvulsant activity in CF1 mouse assessed as protection against maximal electroshock-induced seizures at 30 mg/kg, ip after 0.5 hrs; type: functional, organism-based; set-up: dose 30 mg/kg; summary of the method: as §1
Mus musculus [15] = assay: Anticonvulsant activity in CF1 mouse assessed as protection against subcutaneous metrazole-induced seizures at 100 mg/kg, ip after 4 hrs; type: functional, organism-based; set-up: dose 100 mg/kg
Mus musculus [16] = assay: Neurotoxicity in CF1 mouse at 30 mg/kg, ip after 4 hrs by rotarod test; type: toxicity, organism-based; set-up: dose 30 mg/kg, route intraperitoneal; settings: in vivo; summary of the method: as §2
Mus musculus [17] = assay: Neurotoxicity in CF1 mouse at 30 mg/kg, ip after 0.5 hrs by rotarod test; type: toxicity, organism-based; set-up: dose 30 mg/kg, route intraperitoneal; settings: in vivo; summary of the method: as §2
Mus musculus [18] = assay: Anticonvulsant activity in CF1 mouse assessed as protection against subcutaneous metrazole-induced seizures at 100 mg/kg, ip after 0.5 hrs; type: functional, organism-based; set-up: dose 100 mg/kg

| SMILES | Activity (Mus musculus [1]) | Activity (Mus musculus [2]) | Activity (Mus musculus [3]) | Activity (Mus musculus [4]) | Activity (Mus musculus [5]) | Activity (Mus musculus [6]) | Activity (Mus musculus [7]) | Activity (Mus musculus [8]) | Activity (Mus musculus [9]) | Activity (Mus musculus [10]) | Activity (Mus musculus [11]) | Activity (Mus musculus [12]) | Activity (Mus musculus [13]) | Activity (Mus musculus [14]) | Activity (Mus musculus [15]) | Activity (Mus musculus [16]) | Activity (Mus musculus [17]) | Activity (Mus musculus [18]) |
| --- | --- | --- | --- | --- | --- | --- | --- | --- | --- | --- | --- | --- | --- | --- | --- | --- | --- | --- |
| CCCOc1c(C(=O)NN=C2CC(C)Sc3sc(S(N)(=O)=O)cc32)sc(C(=O)NN=C2CC(C)Sc3sc(S(N)(=O)=O)cc32)c1OCCC (stereo not drawn) | inactive | inactive | inactive | inactive | Toxic | inactive | inactive | Toxic | inactive | Non-toxic | inactive | inactive | Toxic | inactive | inactive | Non-toxic | Non-toxic | inactive |
| CCCOc1c(C(=O)N/N=C/c2ccc3cc(OC)ccc3c2)sc(C(=O)N/N=C/c2ccc3cc(OC)ccc3c2)c1OCCC | inactive | inactive | inactive | inactive | Non-toxic | inactive | inactive | Non-toxic | inactive | Non-toxic | inactive | inactive | Non-toxic | inactive | inactive | Non-toxic | Non-toxic | inactive |
| CCCOc1c(C(=O)N/N=C(\C)c2cc3ccccc3oc2=O)sc(C(=O)N/N=C(\C)c2cc3ccccc3oc2=O)c1OCCC | inactive | inactive | inactive | inactive | Toxic | inactive | inactive | Toxic | inactive | Non-toxic | – | inactive | Toxic | inactive | inactive | Non-toxic | Non-toxic | inactive |
| CCCOc1c(C(=O)N/N=C\c2ccc([N+](=O)[O-])o2)sc(C(=O)N/N=C/c2ccc([N+](=O)[O-])o2)c1OCCC | inactive | inactive | inactive | inactive | Toxic | inactive | inactive | Toxic | inactive | Toxic | inactive | inactive | Toxic | inactive | inactive | Non-toxic | – | – |
| CCCOc1c(C(=O)NN=C2CCCC2)sc(C(=O)NN=C2CCCC2)c1OCCC | inactive | inactive | inactive | inactive | Non-toxic | inactive | inactive | Non-toxic | inactive | Non-toxic | – | inactive | Non-toxic | inactive | inactive | Non-toxic | Non-toxic | inactive |
| CCCOc1c(C(=O)NN=C2CC(C)Sc3sccc32)sc(C(=O)NN=C2CC(C)Sc3sccc32)c1OCCC (stereo not drawn) | inactive | inactive | inactive | inactive | Toxic | inactive | inactive | Non-toxic | inactive | Non-toxic | inactive | inactive | Toxic | inactive | inactive | Non-toxic | Toxic | inactive |
| CCCC/C=N/NC(=O)c1sc(C(=O)N/N=C/CCCC)c(OCCC)c1OCCC | inactive | inactive | inactive | inactive | Toxic | inactive | inactive | Non-toxic | inactive | Non-toxic | inactive | inactive | Toxic | inactive | inactive | Non-toxic | Non-toxic | – |
| CCCOc1c(C(=O)N/N=C(\C)c2ccccc2)sc(C(=O)N/N=C(\C)c2ccccc2)c1OCCC | inactive | inactive | inactive | inactive | Non-toxic | inactive | inactive | Non-toxic | inactive | Non-toxic | – | inactive | Non-toxic | inactive | inactive | Non-toxic | Non-toxic | inactive |
| CCCOc1c(C(=O)N/N=C\c2cccs2)sc(C(=O)N/N=C/c2cccs2)c1OCCC | inactive | inactive | inactive | inactive | Toxic | inactive | inactive | Toxic | inactive | Non-toxic | inactive | inactive | Toxic | inactive | inactive | Non-toxic | Non-toxic | – |
| CCCOc1c(C(=O)N/N=C(/c2ccccc2)c2ccncc2)sc(C(=O)N/N=C(\c2ccccc2)c2ccncc2)c1OCCC | inactive | inactive | inactive | inactive | Non-toxic | – | – | Non-toxic | inactive | Non-toxic | inactive | inactive | Non-toxic | inactive | inactive | Non-toxic | Non-toxic | inactive |
| CCCOc1c(C(=O)N/N=C(\C)c2nccs2)sc(C(=O)N/N=C(\C)c2nccs2)c1OCCC | inactive | inactive | inactive | inactive | Non-toxic | inactive | – | Non-toxic | inactive | Non-toxic | inactive | inactive | Non-toxic | inactive | inactive | Non-toxic | Non-toxic | inactive |
